For assay [1], the species on record is Cavia porcellus. Put plainly: The compound was tested in vitro for inotropic activity in isolated left atria from guinea pig;No effect at a maximal concentration of 50 uM,. Type of assay: functional. In outline:
(§1)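 Isolated left atria preparation. Tension max is the maximal increase in developed tension. […] EC50 was not calculated when tension max was below 250 mg. Bracketed values give the maximal concentration used, and no effect was recorded up to that concentration. Values are means ± SEM.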

Assay [2] deals with Canis familiaris. Put plainly: In vivo hypotension in anesthetized dog, expressed as the dose of the drug producing a 25% decrease in diastolic arterial pressure (DAP) from control value. The format is functional. Particulars: Canis lupus familiaris, Artery.
For assay [3], the species on record is Cavia porcellus. The assay can be described thus: The compound was tested in vitro for inotropic activity expressed as the maximal increase in developed tension. in isolated left atria from guinea pig;No effect at a maximal concentration of 50 uM. Type of assay: functional. In outline: (§2)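 Isolated left atria preparation. Tension max is the maximal increase in developed tension. Bracketed values give the maximal concentration used, and no effect was recorded up to that concentration. Values are means ± SEM.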

Assay [4] concerns Canis familiaris. Put plainly: In vivo contractility in anesthetized dog expressed as dose which produced a 50% increase in dP/dt max from the control value. The format is functional, Canis lupus familiaris.
Assay [5] is filed under the species Cavia porcellus. The assay can be described thus: The compound was tested in vitro for inotropic activity expressed as the maximal increase in developed tension. in isolated left atria from guinea pig,No effect at a maximal concentration of 20 uM. Type of assay: functional. In outline: as §1
For assay [6], the species on record is Cavia porcellus. Put plainly: The compound was tested in vitro for inotropic activity in isolated left atria from guinea pig. No effect at a maximal concentration of 20 uM,. The format is functional. In outline:
as §1

The species entered for assay [7] is Cavia porcellus. The assay can be described thus: The compound was tested in vitro for chronotropic activity in isolated right atria from guinea pig;No effect at a maximal concentration of 50 uM. Type of assay: functional. In outline: (§3)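 Isolated right atria, chronotropic read-out. Rate max is the maximal increase in rate, in beat/min. It comes from three to six experiments and was not calculated when rate max was below 30 beat/min. Bracketed values give the maximal concentration used. Means ± SEM.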

For assay [8], the species on record is Cavia porcellus. The assay can be described thus: In vitro inotropic activity expressed as the maximal increase in developed tension in isolated left atria from guinea pig. Type of assay: functional. The essentials:
as §2

In assay [9] the test system is Canis familiaris. Put plainly: In vivo hypotension in anesthetized dog expressed as the dose of the drug producing a 25% decrease in DAP from control valueNo effect at a maximal concentration of 50 uM. Type of assay: functional. Particulars: Canis lupus familiaris.
The species named for assay [10] is Cavia porcellus. Put plainly: In vitro inotropic activity in isolated left atria from guinea pig. Type of assay: functional. In outline:
as §2

In assay [11] the test system is Canis familiaris. The assay can be described thus: In vivo contractility in anesthetized dog expressed as dose which produced a 50% increase in dP/dt max from the control value. The format is functional. Particulars: Canis lupus familiaris.
Assay [12] concerns Canis familiaris. The assay can be described thus: In vivo contractility in conscious dog expressed as dose which produced a 50% increase in dP/dt max from the control value;No effect up to 1 mg/kg. The format is functional, organism-based. Details: dose 1 mg/kg. The settings on record: Canis lupus familiaris. In outline:
(§4)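 Male beagles (12–15 kg) carried a Königsberg transducer implanted in the left ventricle to record dP/dt max and arterial pressure. Drug or placebo was given by gastric tube as a 1% gum arabic suspension. Effects were followed for 5 h.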

The species named for assay [13] is Cavia porcellus. Put plainly: The compound was tested in vitro for chronotropic activity expressed as the maximal increase in beat/min in isolated right atria from guinea pig.
The test system of assay [14] is Canis familiaris. The assay can be described thus: In vivo contractility in conscious dog expressed as dose which produced a 50% increase in dP/dt max from the control value. Particulars: Canis lupus familiaris. Type of assay: functional. In outline: as §4
Assay [15] is filed under the species Cavia porcellus. The assay can be described thus: The compound was tested in vitro for chronotropic activity in isolated right atria from guinea pig. The format is functional. The essentials: as §3

Calls of active or inactive are those of the source. The rule behind the calls is not given here.

With `Cc1cc2[nH]c(-c3ccc(-n4ccnc4)cc3)nc2cc1-n1ccnc1.Cl.O`, the concentration for a half-maximal effect (EC50) (commonly the concentration needed to bring the measured effect to its halfway point) in the assay listed under Cavia porcellus [1] is on record as “Not Active”. The ED25 with Canis familiaris [2] is over 3 mg/kg. The Ionotropic activity entry in the assay filed under Cavia porcellus [3] was “inactive”. Further, the Contractility in the assay on Canis familiaris [4] was over 3 mg/kg.
As to `c1ccc(Nc2ncccc2-c2nc3cc(-n4ccnc4)ccc3[nH]2)cc1`, in the assay filed under Cavia porcellus [5], the Ionotropic activity result was “inactive”. Besides, the EC50 result in the assay listed under Cavia porcellus [6] is “Not Active”.
In the case of `c1ccc(-c2nc3cc(-n4ccnc4)ccc3[nH]2)nc1`, the figures for the EC50 entry in the assay filed under Cavia porcellus [7] and in the assay listed under Cavia porcellus [10] were “Not Active” and over 50 µM, respectively. This compound returned an Ionotropic activity in the assay listed under Cavia porcellus [8] of 170 mg. In the assay with Canis familiaris [9], the ED25 was 3 mg/kg. In addition, in the assay with Canis familiaris [11], the median effective dose (ED50) – broadly, the dose at which the effect has come halfway, by size or by number of responders – was over 3 mg/kg.
Take `c1cc(-c2nc3c[nH]c(-n4ccnc4)nc-3n2)ccn1`: the ED50 entry with Canis familiaris [12] is “inactive”.
In turn, `Cc1[nH]c(=O)c(C#N)cc1-c1ccncc1` [MILRINONE] gave an Ionotropic activity in the assay listed under Cavia porcellus [8] of 580 mg. The same compound yielded an ED25 in the assay on Canis familiaris [2] of 1 mg/kg. Besides, the EC50 worked out at 4.7 µM in the assay listed under Cavia porcellus [10] and 22 µM in the assay listed under Cavia porcellus [15]. In addition, the Rate max in the assay filed under Cavia porcellus [13] was 70 beats min-1. Besides, the ED50 in the assay with Canis familiaris [14] came out at 2 mg/kg; in the assay with Canis familiaris [11] it was 0.15 mg/kg.
In the assay filed under Cavia porcellus [8], `O=C1CCC(c2ccc(Nc3ccncc3)cc2)=NN1` [SENAZODAN] displayed an Ionotropic activity of 410 mg. In addition, the ED25 in the assay with Canis familiaris [2] turned out to be 0.1 mg/kg. Also, the EC50 in the assay filed under Cavia porcellus [10] is 34 µM; in the assay listed under Cavia porcellus [15], 20 µM. The same compound yielded a Rate max in the assay filed under Cavia porcellus [13] of 39 beats min-1. For the same compound, the ED50 is 0.1 mg/kg in the assay with Canis familiaris [14] and 0.009 mg/kg in the assay with Canis familiaris [11].
In the assay listed under Cavia porcellus [8], `COc1cc([S+](C)[O-])ccc1-c1nc2cccnc2[nH]1` (stereo not drawn) [SULMAZOLE] showed an Ionotropic activity of 600 mg. Also, in the assay with Canis familiaris [2], the ED25 is 5 mg/kg. The concentration giving a half-maximal response (EC50) in the assay listed under Cavia porcellus [10] worked out at 31 µM; in the assay filed under Cavia porcellus [15], 100 µM. This compound gave a Rate max in the assay filed under Cavia porcellus [13] of 88 beats min-1. Besides, the median effective dose (ED50) in the assay with Canis familiaris [14] was found to be 10 mg/kg; with Canis familiaris [11], 1 mg/kg.

For the origin of these results see ChEMBL document CHEMBL1125370, “Cardiotonic agents. Synthesis and cardiovascular properties of novel 2-arylbenzimidazoles and azabenzimidazoles” (J Med Chem, 1992).
